Reference: PMC5697452 (ACS Chemical Biology, 2017)
Entries after “also recorded” stand apart in the source; their conditions may differ. One block for each compound: values may come before it.

Tests used:
COS-1 cells = experiment: MTT cell viability, COS-1 cells; type: cell-based, monkey; conditions: 24 h
In short: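 COS-1 cells stably expressing vector control or proMMP-9 cDNA were treated 24 h with DMSO, 50 μM compound, or 100 nM staurosporine (positive control for acute toxicity). Viability was assessed by MTT.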

[1] = test system: HT1080 cells on chicken embryo CAM; experiment: Chorioallantoic membrane; type: in vivo; conditions: final concentration estimated 0.5 μM, 7-day incubation, vs DMSO and 1f
In short: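 Ex ovo chick embryos were inoculated at day 10 with pretreated GFP-expressing HT1080 cells in a 3 mg/mL collagen solution seeded atop the CAM. Compound was added from a 100 μM stock (estimated final 0.5 μM), with DMSO control. After 7 days at 37 °C, CAM segments were formalin-fixed, OCT-embedded, cut at 6 μm and H&E stained. GFP+ cells were scored by fluorescence microscopy.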

APMA-activated MMP-9 = APMA-activated MMP-9 (Homo sapiens, UniProt P14780); experiment: Fluorogenic peptide assay of MMP-9 catalytic activity; type: biochemical; conditions: 10 μM fluorogenic peptide, 2 h; for inhibition of MMP-9 catalytic activity: 50 μM compound
In short: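 Recombinant proMMP-9 was activated overnight at 37 °C in TNC buffer with 1 mM APMA. […] Fluorescence (ex 320/em 405 nm) was read every 10 min over 2 h.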

HT1080 cells [2] = experiment: Immunofluorescence of HT1080 cells; type: cell-based, human; conditions: for MMP-9 cell surface localization: 50 μM; for formation of FAK and PAX adhesion junctions: 50 μM overnight
In short: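 HT1080 cells were fixed in 4% paraformaldehyde/PBS and blocked in 5% BSA/PBS. Staining used anti-MMP-9 (anti-rabbit Alexa 488) with anti-α4 and/or anti-β1 integrin (anti-mouse Alexa 568), or anti-p-FAK Tyr576/577 (Alexa 568) and anti-p-PAX Tyr118 (Alexa 488). Nuclei were counterstained with DAPI, and images were taken by two-photon laser-scanning confocal microscopy.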

closely related MMPs = conditions: cited from earlier work
HT1080 cells [3] = experiment: Cellular adhesion assay on collagen or fibronectin; type: cell-based, human; conditions: 30 min at 37 °C
In short: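 HT1080 cells seeded in 96-well plates coated with a thin layer of collagen or fibronectin (5 μg/mL in PBS). Cells were held 30 min at 37 °C with test compound. Wells were then washed and the cells fixed in 4% paraformaldehyde and stained with DAPI. Adherent cells were imaged and counted automatically.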

[4] = test system: proMMP-9-mediated cancer cell migration; conditions: in vitro; cited from earlier work
[5] = test system: HT1080 fibrosarcoma cells; experiment: Two-dimensional dot migration assay, HT1080 cells; type: cell-based, human; conditions: 50 µM, relative to control groups
cancer metastasis = conditions: in vivo mouse xenograft model; cited from earlier work
[6] = test system: EGFR, AKT, Erk1/2, Src, FAK, PAX phosphorylation; experiment: Immunoblot of downstream signaling phosphorylation in HT1080 cells; type: cell-based, human; conditions: 50 μM
In short: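 HT1080 cells transiently expressing Myc-tagged MMP-9 were treated with 50 μM compound. Lysates were run on 10% SDS-PAGE and immunoblotted for phospho-Src Tyr418, phospho-FAK Tyr576/577 and phospho-PAX Tyr118.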

MMP-9 = conditions: cited from earlier work
[7] = test system: HT1080 cells on chicken embryo CAM; experiment: Chorioallantoic membrane; type: in vivo; conditions: final concentration estimated 0.5 μM, 4-day incubation, vs DMSO and 1f
In short: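 Fertilized white chicken eggs were incubated 3 days at 37 °C and 70% humidity, then cultured ex ovo in Petri dishes. HT1080 cells adsorbed onto a gelatin sponge were implanted on the CAM. Compound was added from a 100 μM stock (estimated final 0.5 μM); DMSO served as control. Blood vessels surrounding the sponge were counted on day 4 at 37 °C.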

[8] = test system: HT1080 fibrosarcoma cells; experiment: Chronic toxicity in HT1080 fibrosarcoma cells; type: cell-based, human; conditions: 100 μM, retreated every 3 days for 9 days; data not shown
In short: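 HT1080 cells were cultured in complete medium with or without compound, with medium and compound replaced repeatedly over 9 days. Viability was measured daily by MTT: 4 h at 37 °C, then formazan solubilised and absorbance read at 570 nm.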

[9] = test system: proMMP-14 expressing COS-1 cells; experiment: Two-dimensional dot migration assay, COS-1 cells expressing proMMP-14; type: cell-based, monkey; conditions: 50 μM
In short: (§1)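 COS-1 cells expressed vector pQCXIP, proMMP-2, proMMP-9 or proMMP-14 (polyethylenimine transfection, 48 h at 37 °C); expression was checked by immunoblot of lysates and serum-free medium. Cells were mixed 1:1 with neutralized type I collagen (3 mg/mL) on ice, and 1 μL dots (1 × 10^7 cells/mL) were set. Dots were covered with complete medium ± 50 μM compound for 18 h, then fixed and DAPI-stained, and migrated cells were counted.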

proMMP-2 = molecular target: T1, proMMP-2 (Homo sapiens, UniProt P08253); experiment: Saturated transfer difference; type: binding; conditions: compound:protein 38:1 (300 µM:8 µM), 4 °C
T1 sequence (P08253 30-660 limits assumed): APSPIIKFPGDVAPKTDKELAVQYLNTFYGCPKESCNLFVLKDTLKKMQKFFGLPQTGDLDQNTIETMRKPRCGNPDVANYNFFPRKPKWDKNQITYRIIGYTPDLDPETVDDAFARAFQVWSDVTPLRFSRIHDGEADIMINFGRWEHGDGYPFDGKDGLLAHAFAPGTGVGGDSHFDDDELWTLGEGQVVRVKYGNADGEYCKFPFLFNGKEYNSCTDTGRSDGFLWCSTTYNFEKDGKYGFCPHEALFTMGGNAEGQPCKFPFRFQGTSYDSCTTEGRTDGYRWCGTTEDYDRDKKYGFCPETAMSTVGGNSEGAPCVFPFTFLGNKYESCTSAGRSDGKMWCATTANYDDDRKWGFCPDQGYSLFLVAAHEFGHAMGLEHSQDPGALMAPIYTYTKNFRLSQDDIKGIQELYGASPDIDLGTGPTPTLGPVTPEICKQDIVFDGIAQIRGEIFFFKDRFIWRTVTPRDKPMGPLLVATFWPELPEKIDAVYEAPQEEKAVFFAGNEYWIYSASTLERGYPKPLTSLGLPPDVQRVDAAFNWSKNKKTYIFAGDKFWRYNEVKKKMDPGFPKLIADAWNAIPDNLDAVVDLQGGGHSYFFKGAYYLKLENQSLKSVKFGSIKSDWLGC

proMMP-9 [10] = molecular target: T2, proMMP-9 (Homo sapiens, UniProt P14780); experiment: Saturated transfer difference; type: binding; conditions: compound:protein 38:1 (300 µM:8 µM), 4 °C
[11] = test system: EGFR-CD44 and EGFR-β1 integrin; experiment: Co-immunoprecipitation of endogenous EGFR in HT1080 cells; type: cell-based, human; conditions: 50 μM
proMMP-9 [12] = molecular target: T2, proMMP-9; experiment: Tryptophan fluorescence blue-shift binding assay with proMMP-9
[13] = test system: proMMP-2 expressing COS-1 cells; experiment: Two-dimensional dot migration assay, COS-1 cells expressing proMMP-2; type: cell-based, monkey; conditions: 50 μM
In short: as §1

proMMP-9/MMP-2PEX = experiment: Tryptophan fluorescence binding assay with chimera proMMP-9/MMP-2PEX; set-up: species or system human; conditions: chimera with MMP-2 PEX domain, 0.5 μM
In short: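 Purified recombinant chimera (0.5 μM) was titrated with test compound in TNC buffer (50 mM Tris-HCl, 10 mM CaCl2, pH 7.5). A buffer-only addition served as the protein stability control. After each addition the sample was stirred 1 min at RT, excited at 280 nm, and scanned 300–425 nm, averaging three scans. Kd was fitted to ΔF/ΔFMax, where ΔF is the emission shift in nm.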

T2 sequence (P14780 20-707 limits assumed): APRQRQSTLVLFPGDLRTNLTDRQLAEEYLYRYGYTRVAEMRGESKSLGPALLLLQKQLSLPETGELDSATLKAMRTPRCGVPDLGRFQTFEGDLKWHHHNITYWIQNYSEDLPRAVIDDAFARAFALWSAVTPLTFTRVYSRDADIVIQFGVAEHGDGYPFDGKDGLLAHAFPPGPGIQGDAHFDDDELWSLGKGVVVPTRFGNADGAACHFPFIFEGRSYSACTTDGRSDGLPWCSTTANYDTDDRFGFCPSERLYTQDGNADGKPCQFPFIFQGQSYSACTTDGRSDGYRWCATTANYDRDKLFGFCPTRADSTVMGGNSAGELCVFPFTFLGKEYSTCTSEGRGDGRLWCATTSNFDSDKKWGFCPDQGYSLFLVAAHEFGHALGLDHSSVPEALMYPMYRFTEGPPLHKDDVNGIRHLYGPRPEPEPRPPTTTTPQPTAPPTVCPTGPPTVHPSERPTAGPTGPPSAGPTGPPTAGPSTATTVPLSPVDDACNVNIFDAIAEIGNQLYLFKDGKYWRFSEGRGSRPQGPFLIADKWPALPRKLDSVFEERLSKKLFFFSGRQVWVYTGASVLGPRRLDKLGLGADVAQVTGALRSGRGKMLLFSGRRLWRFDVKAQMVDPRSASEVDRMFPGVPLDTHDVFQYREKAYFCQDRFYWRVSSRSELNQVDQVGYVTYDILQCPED
Chain of APMA-activated MMP-9 (P14780 107-707 limits assumed): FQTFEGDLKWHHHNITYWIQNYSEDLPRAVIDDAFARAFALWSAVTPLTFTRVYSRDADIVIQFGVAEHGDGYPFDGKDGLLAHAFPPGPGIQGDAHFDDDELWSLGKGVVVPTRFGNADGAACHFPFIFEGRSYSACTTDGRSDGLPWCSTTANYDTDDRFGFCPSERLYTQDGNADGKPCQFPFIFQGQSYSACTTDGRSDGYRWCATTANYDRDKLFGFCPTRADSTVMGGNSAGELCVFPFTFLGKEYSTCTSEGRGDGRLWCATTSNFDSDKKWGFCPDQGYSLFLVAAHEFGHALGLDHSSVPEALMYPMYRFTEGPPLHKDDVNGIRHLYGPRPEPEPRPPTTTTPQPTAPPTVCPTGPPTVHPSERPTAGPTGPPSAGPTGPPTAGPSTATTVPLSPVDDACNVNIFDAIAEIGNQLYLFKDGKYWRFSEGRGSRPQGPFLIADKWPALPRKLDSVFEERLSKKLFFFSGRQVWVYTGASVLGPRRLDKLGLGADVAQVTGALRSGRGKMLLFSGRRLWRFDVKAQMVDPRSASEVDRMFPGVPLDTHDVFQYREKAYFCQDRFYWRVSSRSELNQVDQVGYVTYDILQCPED

Compound: CN[C@@H]1C[C@H]2O[C@@](C)([C@@H]1OC)n1c3ccccc3c3c4c(c5c6ccccc6n2c5c31)C(=O)NC4 [STS, staurosporine, reference compound]
cell death (COS-1 cells; 100 nM, positive control): Significant cell death

Compound: CCCc1cc(=O)nc(SCC(=O)Nc2ccc(OC(F)F)cc2)[nH]1 [Compound 1a, N-(4-Difluoromethoxyphenyl)-2-(4-oxo-6-propyl-1,4-dihydropyrimidin-2-ylthio)acetamide]
invasion of CAM tissue by HT1080 cells [1]: reduced invasion of CAM tissue
inhibition of MMP-9 catalytic activity (APMA-activated MMP-9): No inhibition of the catalytic activity was observed
MMP-9 cell surface localization (HT1080 cells [2]): loss of MMP-9 from the cell surface
formation of FAK and PAX adhesion junctions (HT1080 cells [2]): decrease in the formation of FAK and PAX adhesion junctions
binding to closely related MMPs (closely related MMPs): does not bind to closely related MMPs
cell adhesion to collagen or fibronectin (HT1080 cells [3]; 50 µM): inhibited cellular adhesion
proMMP-9-mediated cancer cell migration and proliferation [4]: inhibited proMMP-9-mediated cancer cell migration and proliferation
inhibition of migration [5]: the same inhibition potency was observed
cancer metastasis (cancer metastasis): effectively prevented cancer metastasis
phosphorylation of Src Tyr418 and downstream FAK Tyr576/577 and PAX Tyr118 [6]: reduced Src^Tyr418 phosphorylation
inhibition of MMP-9 enzymatic activity (MMP-9): did not inhibit MMP-9 enzymatic activity
angiogenic potential of HT1080 cells (neovascularization) [7]: significantly reduced the angiogenic potential

substrate cleavage by activated MMP-9 (APMA-activated MMP-9; 250 nM Marimastat): no substrate cleavage was observed
Compound: CNC(=O)[C@@H](NC(=O)[C@H](CC(C)C)[C@H](O)C(=O)NO)C(C)(C)C [Marimastat, reference compound]
formation of focal adhesion contact sites (HT1080 cells [2]; 80 nM marimastat): did not prevent the formation of focal adhesion contact sites
cell adhesion to collagen or fibronectin (HT1080 cells [3]; 80 nM Marimastat): no observable effect on cell attachment

Compound: O=C(CCCSc1nc2c(c(=O)[nH]1)CCCC2)Nc1ccc(F)cc1 [Compound 3c, N-(4-Fluorophenyl)-4-(4-oxo-3,4,5,6,7,8-hexahydroquinazolin-2-ylthio)butanamide]
decrease in cell growth (COS-1 cells; 50 μM, nonstatistically significant): 8%
invasion of CAM tissue by HT1080 cells [1]: blocks cancer cell invasion of the basement membrane; also recorded: reduced invasion of CAM tissue
inhibition of MMP-9 catalytic activity (APMA-activated MMP-9): No inhibition of the catalytic activity was observed
cell death (chronic toxicity) [8]: No cell death was observed
MMP-9 cell surface localization (HT1080 cells [2]): loss of MMP-9 from the cell surface
formation of FAK and PAX adhesion junctions (HT1080 cells [2]): decrease in the formation of FAK and PAX adhesion junctions
cell adhesion to collagen or fibronectin (HT1080 cells [3]; 50 µM): inhibited cellular adhesion
inhibition of proMMP-14 mediated cell migration [9]: lack of inhibition
STD NMR peaks (proMMP-2): not in the presence of proMMP-2
STD NMR peaks (proMMP-9 [10]): STD peaks were observed in the presence of proMMP-9
interaction between EGFR-CD44 and EGFR-β1 integrin [11]: Decreased interaction between EGFR-CD44 and EGFR-β1 integrin
binding affinity relative to parent compound 1a (proMMP-9 [12]; Kd comparison): four times tighter
maximal λMax shift (proMMP-9 [12]; after treatment with 25 μM inhibitor, ex 280 nm): 9 nm
Kd (proMMP-9 [12]; tryptophan fluorescence, purified recombinant proMMP-9 0.5 μM, TNC buffer pH 7.5): 320 nM
inhibition of migration [5]: the same inhibition potency was observed
inhibition of proMMP-2 mediated cell migration [13]: lack of inhibition
phosphorylation of Src Tyr418 and downstream FAK Tyr576/577 and PAX Tyr118 [6]: reduced Src^Tyr418 phosphorylation
angiogenic potential of HT1080 cells (neovascularization) [7]: reduces angiogenesis; also recorded: significantly reduced the angiogenic potential
shift in tryptophan fluorescence upon titration (proMMP-9/MMP-2PEX): no shift in fluorescence was observed
